The results in this text go back to ChEMBL document CHEMBL5257036, “Benzophenone-nucleoside derivatives as telomerase inhibitors: Design, synthesis and anticancer evaluation in vitro and in vivo” (Eur J Med Chem, 2016).

pIC50: −log10 of the molar value. The source made the active and inactive calls. The rule behind the calls is not given here.

One assay deals with HeLa. Briefly: Antiproliferative activity against human HeLa cells measured after 48 hrs by MTT assay. In kind it is functional, cell-based. The gist of the method: (§1)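 Cells grown to log phase in RPMI 1640 with 10% FBS, seeded at 3 × 10⁴ cells/mL, and preincubated 24 h at 37 °C, 5% CO₂. Compounds were added at pre-set concentrations to 6 wells each, with doxorubicin as reference, and exposed for 48 h. MTT was then added and absorbance read at 570 nm.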
(In general: Tetrazolium dyes change colour on reduction, which living cells bring about.)

The next assay has as its system SMMC-7721. Put plainly: Antiproliferative activity against human SMMC-7721 cells measured after 48 hrs by MTT assay. The settings on record: SMMC-7721, 48 h. In kind it is functional, cell-based. The method, boiled down: as §1
The test system of the next assay is HepG2. Put plainly: Antiproliferative activity against human HepG2 cells measured after 48 hrs by MTT assay. The settings on record: HepG2, 48 h. In kind it is functional, cell-based. The gist of the method:
as §1

The subject of a further assay is SGC-7901. Briefly: Antiproliferative activity against human SGC-7901 cells measured after 48 hrs by MTT assay. The settings on record: SGC-7901, 48 h. In kind it is functional, cell-based. The gist of the method:
as §1

Assay [1] deals with T1, Telomerase reverse transcriptase (Homo sapiens, UniProt O14746). Put plainly: Inhibition of telomerase activity in human SGC-7901 cells incubated for 24 hrs by TRAP-PCR-ELISA assay. The assay is classed as cell-based. The method, boiled down: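 Extract was mixed with TRAP reaction mix, incubated 25 °C for 30 min, then 35 PCR cycles (94/50/72 °C). Products detected by anti-DIG-peroxidase ELISA at 490 nm; mean ± SD.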
T1 sequence (O14746 whole entry): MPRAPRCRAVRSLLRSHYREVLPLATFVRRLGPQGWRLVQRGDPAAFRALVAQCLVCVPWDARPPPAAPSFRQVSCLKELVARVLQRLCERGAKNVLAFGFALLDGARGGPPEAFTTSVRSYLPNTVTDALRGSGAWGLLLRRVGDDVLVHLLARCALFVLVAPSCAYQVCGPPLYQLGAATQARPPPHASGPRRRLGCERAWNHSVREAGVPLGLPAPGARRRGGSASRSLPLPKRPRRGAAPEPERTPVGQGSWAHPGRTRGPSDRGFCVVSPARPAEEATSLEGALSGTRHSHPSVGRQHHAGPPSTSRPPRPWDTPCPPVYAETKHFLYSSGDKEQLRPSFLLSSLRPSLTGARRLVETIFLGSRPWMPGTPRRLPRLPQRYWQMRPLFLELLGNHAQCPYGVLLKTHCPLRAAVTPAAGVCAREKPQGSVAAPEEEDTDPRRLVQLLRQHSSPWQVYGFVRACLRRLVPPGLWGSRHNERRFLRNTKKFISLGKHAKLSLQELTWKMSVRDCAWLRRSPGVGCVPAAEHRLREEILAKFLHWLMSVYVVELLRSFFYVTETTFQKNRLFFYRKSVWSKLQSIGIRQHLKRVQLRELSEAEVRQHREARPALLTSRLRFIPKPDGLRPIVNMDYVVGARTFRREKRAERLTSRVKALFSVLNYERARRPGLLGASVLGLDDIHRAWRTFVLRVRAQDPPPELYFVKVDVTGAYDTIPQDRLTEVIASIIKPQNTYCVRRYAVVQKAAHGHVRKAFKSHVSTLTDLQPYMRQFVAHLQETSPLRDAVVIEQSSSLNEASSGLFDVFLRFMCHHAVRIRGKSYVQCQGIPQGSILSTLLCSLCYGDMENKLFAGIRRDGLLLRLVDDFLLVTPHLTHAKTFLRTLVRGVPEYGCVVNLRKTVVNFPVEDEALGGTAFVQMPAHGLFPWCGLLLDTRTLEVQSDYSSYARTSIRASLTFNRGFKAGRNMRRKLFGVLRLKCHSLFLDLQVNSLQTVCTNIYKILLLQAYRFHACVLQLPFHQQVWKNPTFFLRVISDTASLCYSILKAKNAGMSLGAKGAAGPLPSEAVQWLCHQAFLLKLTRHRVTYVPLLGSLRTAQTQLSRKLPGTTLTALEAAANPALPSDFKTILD
In general terms: An ELISA detects its analyte on a solid surface through an enzyme-linked reagent.

Assay [2] deals with T1, Telomerase reverse transcriptase. Briefly: Inhibition of telomerase activity in human SGC-7901 cells at 0.082 to 60 ug/mL incubated for 24 hrs by TRAP-PCR-ELISA assay. The settings on record: dose 0.082-60 ug/mL.

As a reminder, the pIC50 is the negative decadic logarithm of the IC50, by convention in mol/L. For `COc1ccc(C(=O)c2ccccc2Cl)cc1OCC(=O)OC[C@@H]1C=C[C@H](n2cc(C)c(=O)[nH]c2=O)O1`, the figures for the pIC50 in the assay with HeLa and in the assay on SMMC-7721 were 4.34 and 4.39, respectively.

Consider `COc1ccc(C(=O)c2cc(OC)c(OC)c(OC)c2)cc1OCC(=O)OC[C@@H]1C=C[C@H](n2cc(C)c(=O)[nH]c2=O)O1`, for which the pIC50 is 4.89 in the assay on HeLa, 4.67 in the assay with SMMC-7721, 4.83 in the assay on HepG2 and 4.63 in the assay on SGC-7901.

Take `COc1ccc(C(=O)c2ccc([N+](=O)[O-])cc2)cc1OCC(=O)OC[C@@H]1C=C[C@H](n2cc(C)c(=O)[nH]c2=O)O1`: the figures for the pIC50 in the assay on HeLa and in the assay on SGC-7901 were 4.30 and 4.32, respectively.

Turning to `COc1ccc(C(=O)c2ccc([N+](=O)[O-])cc2)cc1OC(=O)CCC(=O)OC[C@@H]1C=C[C@H](n2cc(C)c(=O)[nH]c2=O)O1`, the pIC50 was 4.68 in the assay on HeLa; 4.52 in the assay with SMMC-7721; 4.62 in the assay on HepG2; 4.99 in the assay with SGC-7901; 4.54 in assay [1].

`COc1ccc(C(=O)c2cc(Br)ccc2Cl)cc1OCC(=O)OC[C@@H]1C=C[C@H](n2cc(C)c(=O)[nH]c2=O)O1`: the inhibition result in assay [2] was “inactive”.

As for `COc1ccc(C(=O)c2cccc(Cl)c2)cc1OC(=O)CCC(=O)OC[C@@H]1C=C[C@H](n2cc(C)c(=O)[nH]c2=O)O1`, the pIC50 was 5.19 in the assay on HeLa, 5.49 with SMMC-7721, 4.96 in the assay on HepG2 and 5.38 in the assay with SGC-7901.
